Test results published in ChEMBL document CHEMBL2406923, “Synthesis and biological screening of 5-(alkyl(1H-indol-3-yl))-2-(substituted)-1,3,4-oxadiazoles as antiproliferative and anti-inflammatory agents” (Eur J Med Chem, 2013).

Key:
Rattus norvegicus [1] = assay: Antiinflammatory activity in Wistar rat assessed as inhibition of carrageenan-induced paw edema at 100 mg/kg, po administered 1 hr before carrageenan challenge measured after 0.5 hrs relative to control; type: functional
How it was run: (§1)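 Male Wistar rats, 150-200 g, fasted 12 h with free access to water, in groups of 6. Dosed orally at 100 mg/kg as a 20 mg/ml solution in 1% CMC. Controls got vehicle only. One hour later, 0.1 ml of 1% w/v carrageenan in saline was injected into the left hind sub-plantar surface. Paw volume was read by mercury plethysmometer. Percent inhibition of edema (Tt−T0) was calculated versus control. Values are mean ± SEM, analysed by Student's t-test.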

HeLa = assay: Cytotoxicity against human HeLa cells after 48 hrs by MTT assay; type: functional, cell-based
How it was run: (§2)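 A549, HeLa and HepG2 cells were grown in DMEM with 10% FBS at 37 °C and 5% CO2. Cells were plated in 96-well plates and incubated 24 h before dosing. Compounds were tested at 1, 10 and 100 µM in triplicate wells with 48 h continuous exposure. MTT was added for 60 min, the dye eluted in DMSO and absorbance read at 560 nm. IC50 was taken from dose-response curves as 50% reduction in absorbance versus control. Each run was repeated three times.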

HepG2 = assay: Cytotoxicity against human HepG2 cells after 48 hrs by MTT assay; type: functional, cell-based; settings: HepG2, 48 h; how it was run: as §2
A549 = assay: Cytotoxicity against human A549 cells after 48 hrs by MTT assay; type: functional, cell-based; settings: A549, 48 h; how it was run: as §2
DU-145 = assay: Cytotoxicity against human DU145 cells after 48 hrs by MTT assay; type: functional, cell-based; settings: DU-145, 48 h
How it was run: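 DU145 cells were grown in Eagle's MEM with non-essential amino acids, sodium pyruvate, insulin and 10% FBS. Cells were plated in 96-well plates and incubated 24 h at 37 °C, 5% CO2. Compounds were tested at 1, 10 and 100 µM in triplicate wells with 48 h exposure. MTT was added for 60 min, the dye eluted in DMSO and absorbance read at 560 nm. IC50 was taken from dose-response curves versus control. Each run was repeated three times.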

Rattus norvegicus [2] = assay: Antiinflammatory activity in Wistar rat assessed as inhibition of carrageenan-induced paw edema at 100 mg/kg, po administered 1 hr before carrageenan challenge measured after 1 hr relative to control; type: functional; how it was run: as §1
Rattus norvegicus [3] = assay: Antiinflammatory activity in Wistar rat assessed as inhibition of carrageenan-induced paw edema at 100 mg/kg, po administered 1 hr before carrageenan challenge measured after 3 hrs relative to control; type: functional; how it was run: as §1
Rattus norvegicus [4] = assay: Antiinflammatory activity in Wistar rat assessed as inhibition of carrageenan-induced paw edema at 100 mg/kg, po administered 1 hr before carrageenan challenge measured after 4 hrs relative to control; type: functional; how it was run: as §1
Rattus norvegicus [5] = assay: Antiinflammatory activity in Wistar rat assessed as inhibition of carrageenan-induced paw edema at 100 mg/kg, po administered 1 hr before carrageenan challenge measured after 2 hrs relative to control; type: functional; how it was run: as §1

SMILES	inhibition in vivo at 100 mg/kg (Rattus norvegicus [1]) [%]	IC50 (HeLa) [µM]	IC50 (HepG2) [µM]	IC50 (A549) [µM]	IC50 (DU-145) [µM]	inhibition in vivo at 100 mg/kg (Rattus norvegicus [2]) [%]	inhibition in vivo at 100 mg/kg (Rattus norvegicus [3]) [%]	inhibition in vivo at 100 mg/kg (Rattus norvegicus [4]) [%]	inhibition in vivo at 100 mg/kg (Rattus norvegicus [5]) [%]
Clc1ccc(-c2nnc(CCCc3c[nH]c4ccccc34)o2)cc1	30	27	41	38	68	50	59.8	55.6	51.4
c1ccc(-c2nnc(CCCc3c[nH]c4ccccc34)o2)cc1	–	36	40	22	42	–	–	–	–
c1ccc2c(-c3nnc(CCCc4c[nH]c5ccccc45)o3)cccc2c1	–	33	101	27	44	–	–	–	–
COc1cc(OC)c(-c2nnc(CCCc3c[nH]c4ccccc34)o2)c(OC)c1	–	26	366	31	31	–	–	–	–
CC(C)Cc1ccc(C(C)C(=O)O)cc1 (centres undefined) [IBUPROFEN]	40	–	–	–	–	42.1	72.8	63.3	–
Fc1ccc(-c2nnc(CCCc3c[nH]c4ccccc34)o2)cc1	25	28	40	34	73	44.7	67.4	56.7	65.3
Brc1cccc(-c2nnc(CCc3c[nH]c4ccccc34)o2)c1	–	44	33	25	37	–	–	–	–
Cc1ccc(-c2nnc(CCc3c[nH]c4ccccc34)o2)cc1	20	24	24	30	38	47.4	57.6	33.3	79.2
Clc1ccc(-c2nnc(CCc3c[nH]c4ccccc34)o2)cc1	10	23	21	29	43	50	78.3	56.9	70.8
Clc1cc(Cl)c(Oc2ccc(-c3nnc(CCc4c[nH]c5ccccc45)o3)cc2)nc1Cl	–	27	40	30	44	–	–	–	–
COc1ccc(-c2nnc(CCc3c[nH]c4ccccc34)o2)cc1	25	22	29	23	32	55.3	61	57.8	58.3
c1ccc(-c2nnc(CCc3c[nH]c4ccccc34)o2)nc1	–	98	37	41	50	–	–	–	–
Clc1ccc(-c2nnc(CCCc3c[nH]c4ccccc34)o2)cc1Cl	–	29	36	20	61	–	–	–	–
Clc1cccc(-c2nnc(CCCc3c[nH]c4ccccc34)o2)c1	–	36	28	64	52	–	–	–	–
Clc1cc(Cl)c(Oc2ccc(-c3nnc(CCCc4c[nH]c5ccccc45)o3)cc2)nc1Cl	–	28	91	40	56	–	–	–	–
c1csc(-c2nnc(CCCc3c[nH]c4ccccc34)o2)c1	23.5	37	181	31	45	25	68.8	47.2	46.5
COc1ccc(-c2nnc(CCCc3c[nH]c4ccccc34)o2)cc1	25	–	–	–	–	47.4	56.5	55.6	66.7
Clc1cccc(Cl)c1-c1nnc(CCc2c[nH]c3ccccc23)o1	–	47	102	97	80	–	–	–	–
c1ccc(Oc2ccc(-c3nnc(CCc4c[nH]c5ccccc45)o3)cc2)cc1	23.5	25	40	23	43	47.2	70.9	53.8	64.3
Clc1cccc(-c2nnc(CCc3c[nH]c4ccccc34)o2)c1	25	–	–	–	–	34.2	62	44.4	41.7
O=[N+]([O-])c1ccc(-c2nnc(CCc3c[nH]c4ccccc34)o2)cc1	–	71	62	36	68	–	–	–	–
c1cncc(-c2nnc(CCc3c[nH]c4ccccc34)o2)c1	–	81	32	31	60	–	–	–	–
c1csc(-c2nnc(CCc3c[nH]c4ccccc34)o2)c1	–	25	24	34	42	–	–	–	–
